High-throughput results as filed in PubChem BioAssay.
CaV13 FRET inh: Disruptors of the CACNA1D IQ motif to Ca2+-dependent inactivation inhibitor domain association, primary screening, Förster resonance energy transfer in intact living … | HEK cells, CFP/YFP FRET ICDI-IQ, plate reader, 10 min; percent FRET-ratio fall versus neutral wells | inhibition, % at 12.3 µM | actives 0.098% (n = 340,000);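 active means mean replicate inhibition of at least 30% and at least 1% of replicates passing that level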
ADAM10 inh: human ADAM10 inhibitors, primary screen, biochemical, QFRET, HTS. AID 720582, 2013. actives 0.62% (n = 370,000). inhibition, % at 7 µM. recombinant ADAM10, EDANS/DABCYL FRET peptide cleavage, 3 h. Disintegrin and metalloproteinase domain-containing protein 10 (Homo sapiens), O14672;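 active means inhibition above a per-campaign cutoff equal to the mean of compounds falling between control-based bounds plus 3 SD, cut at about 20% in these data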
Target sequence (O14672 214-748 limits assumed): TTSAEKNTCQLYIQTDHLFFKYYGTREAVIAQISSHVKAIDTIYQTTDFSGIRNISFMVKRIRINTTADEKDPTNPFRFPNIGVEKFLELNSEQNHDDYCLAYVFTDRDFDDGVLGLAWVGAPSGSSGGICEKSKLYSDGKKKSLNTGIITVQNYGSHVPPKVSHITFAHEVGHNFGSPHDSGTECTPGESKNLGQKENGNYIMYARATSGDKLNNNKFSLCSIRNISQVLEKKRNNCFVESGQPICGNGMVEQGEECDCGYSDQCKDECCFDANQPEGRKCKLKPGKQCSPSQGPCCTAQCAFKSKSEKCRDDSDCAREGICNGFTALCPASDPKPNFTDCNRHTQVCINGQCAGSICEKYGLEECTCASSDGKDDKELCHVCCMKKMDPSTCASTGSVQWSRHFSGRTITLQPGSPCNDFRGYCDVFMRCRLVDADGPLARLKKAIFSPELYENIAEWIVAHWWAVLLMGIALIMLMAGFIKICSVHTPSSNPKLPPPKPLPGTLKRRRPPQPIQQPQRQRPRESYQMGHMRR
Arr AP2 block: inhibitors of beta-arrestin/AP2 binding, primary screen, biochemical, GPCR trafficking, flow cytometry | actives 0.31% (n = 340,000) | FITC-arrestin peptide / GST-AP2 beads; AP2 beta2 appendage carries R879A mutation | AID 504490, 2011 | beta-arrestin 1 C-terminal peptide binding to AP2 beta2-adaptin appendage (human) | inhibition, % at 10 µM;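 active means inhibition above a set limit, near 3 SD of compounds lacking own fluorescence, cut at about 54% in these data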
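System: GST-tagged AP2 beta2-adaptin appendage (R879A) on 4 µm glutathione beads / Reagent: FITC-arrestin peptide, 50 nM / Detection: HyperCyt-sampled flow cytometry, FL1 channel, ex 488/em 535 nm / Timing: 12 min plus 1 h, RT / Buffer or medium: PBS plus Tween 20 (0.05%) and BSA (0.1%)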
FAS-TE inh: FAS thioesterase domain inhibitors, primary screen, biochemical, fluorescence intensity, uHTS; recombinant FAS-TE, OMFH fluorogenic substrate, fluorescence endpoint; Fatty acid synthase (Homo sapiens), P49327; inhibition, % at 15 µM; actives 0.67% (n = 360,000);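 active means compounds whose normalised, plate-corrected inhibition of enzyme fluorescence in the single-dose primary screen is 50% or more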
ADAM17 inh: ADAM17 inhibitors, primary screen, biochemical, QFRET; actives 0.83% (n = 370,000); recombinant ADAM17, EDANS/DABCYL FRET peptide cleavage; inhibition, % at 6.95 µM; Disintegrin and metalloproteinase domain-containing protein 17 (Homo sapiens), P78536; AID 720648, 2013;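 active means inhibition above the mean of compounds lying between control limits plus 3 SD, set per campaign, cut at about 8.5% in these data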
NRP1-CendR mod: modulators of CendR peptide binding to NRP-1, primary screen, biochemical, fluorescence polarization, uHTS | Neuropilin-1 (Homo sapiens), O14786 | FAM-RPARPAR peptide binding to NRP-1 | inhibition, % at 25 µM | actives 0.85% (n = 360,000);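 active means inhibition or corrected inhibition above about 18%, plus a signal ratio from 0.5 to 1.5, limit read from the data, passing the limit was not always enough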
Large screens that a line does not name were inactive; ! = not confirmed by another sample. Shown are actives, neighbours in structure and some others; about 2.9% of the full set was active somewhere.

CCC(COC)NCc1cn(-c2ccc(F)cc2F)nc1-c1ccccc1C (stereo not given)	NRP1-CendR mod 25.7
COCc1nnc(NC(=O)C(C)C)s1	NRP1-CendR mod 26 (no result: CaV13 FRET inh)
CCC(C(=O)NC1CCN(C)CC1)c1ccccc1 (stereo not given)	NRP1-CendR mod 53
C=C(CC[C@@H](O)C(C)(C)O)[C@H]1CC[C@]2(C)[C@@H]1CCC1[C@@]3(C)CCC(=O)C(C)(C)C3CC[C@]12C (stereo not given in full)	NRP1-CendR mod 28
COc1cc(NS(=O)(=O)c2cc(NC(C)=O)ccc2OC)c(OC)cc1NC(=O)c1ccccc1	none
O=C(CSc1nc(O)c(Cc2ccccc2)c(=O)n1-c1ccccc1)N1CCOCC1	NRP1-CendR mod 26
COc1cc(C(c2c(C(=O)O)[nH]c3ccccc23)c2c(C(=O)O)[nH]c3ccccc23)ccc1OCc1ccccc1	CaV13 FRET inh 103
C=Cc1c(C)c2cc3[nH]c(cc4nc(cc5nc(cc1[nH]2)C(C)=C5CCC(=O)O)C(CCC(=O)O)=C4C)c(C)c3C=C	NRP1-CendR mod 20! (no result: CaV13 FRET inh)
O=C(CCc1ccccc1)N[C@H]1[C@@H](OC(=O)c2cccnc2)CCC[C@]12C(=O)N(Cc1ccccc1)c1ccccc12	none (no result: CaV13 FRET inh, Arr AP2 block, FAS-TE inh, NRP1-CendR mod)
Cc1ccc(C(=O)COC(=O)c2ccncc2)cc1[N+](=O)[O-]	none
CC(NC(=O)C1CCN(C(=O)Nc2ccccc2)CC1)c1ccccc1 (stereo not given)	none
Cc1ccc(S(=O)(=O)N2CCC(=O)N(CCOC(=O)Nc3ccccc3C)CC2)cc1	NRP1-CendR mod 19
CC(C)CCN(CCC(C)C)CC(O)Cn1c2ccccc2c(=O)c2ccccc21 (stereo not given)	CaV13 FRET inh active
NC(N)=NCCC[C@H](NC(=O)OCc1ccccc1)C(=O)O	NRP1-CendR mod 27
O=C1C=C(c2cc(Cl)cc(Cl)c2)C[C@@H](c2ccc(F)cc2)C1	none
Cc1c(C(=O)NCc2ccc(Cl)c(Cl)c2)sc(=O)n1Cc1cccc(F)c1	CaV13 FRET inh 39 (no result: Arr AP2 block)
S=C(NCc1ccccc1)NCc1cccc(Cl)c1	none
CN(C)CCN(C)C1CN(C2CCCC2)S(=O)(=O)C1 (stereo not given)	none (no result: Arr AP2 block)
CCC(C)(C)NC(=O)C(c1ccco1)N(C(=O)c1csnn1)c1cccc(F)c1 (stereo not given)	NRP1-CendR mod 34
CCCCNS(=O)(=O)/C=C/c1ccccc1CNC(=O)OC(C)(C)C	none (no result: CaV13 FRET inh, Arr AP2 block, FAS-TE inh, NRP1-CendR mod)
O=C1C=C(OCCF)CC(c2ccccc2C(F)(F)F)O1 (stereo not given)	none (no result: Arr AP2 block, FAS-TE inh)
N#Cc1nc(COc2ccc(-c3ccccc3)cc2)oc1NCCCN1CCOCC1	Arr AP2 block 83 (no result: CaV13 FRET inh)
C[C@@H]1CN([C@H](C)CO)S(=O)(=O)c2ccc(Br)cc2O[C@H]1CN(C)C(=O)C1CC1	none (no result: Arr AP2 block)
COC(=O)[C@]12C[C@H](CC(=O)NCCCCc3ccccc3)C(=O)N(Cc3ccc(Cl)cc3Cl)C1=C[C@H](C(C)C)O[C@@H]2C1CC1	none (no result: CaV13 FRET inh, Arr AP2 block, FAS-TE inh, NRP1-CendR mod)
CCCNC(=S)Nc1ccc(CC(=O)OC)cc1	NRP1-CendR mod 24
CC(=O)c1ccc(N2CCN(C(=O)CCCn3c(=S)[nH]c4cc5c(cc4c3=O)OCO5)CC2)cc1	ADAM10 inh 25
COc1ccc2c(c1)N(C)/C(=C1/SC(=NCc3ccccc3)N(c3ccccc3)C1=O)S2	NRP1-CendR mod 27
CCCCN(C)S(=O)(=O)c1ccc(C(=O)Nc2nnc(C3=COCCO3)o2)cc1	NRP1-CendR mod 30
COc1ccc(Br)c(Cn2c(C)c(C(=O)NCc3ccc4c(c3)OCCO4)sc2=O)c1	CaV13 FRET inh 47 (no result: Arr AP2 block)
O=c1oc2c(CN3CCN(CCO)CC3)c(O)ccc2cc1-c1ccccn1	CaV13 FRET inh active
C[C@H](O)[C@@H]1CN2CCc3ccc(-c4ccc5c(c4)OCO5)cc3[C@@H]2C[C@@H]1N(C)C(=O)c1ccco1	none (no result: Arr AP2 block, FAS-TE inh, NRP1-CendR mod)
CCN1C(=NCCc2ccccn2)N[C@@H](c2cccc(C(F)(F)F)c2)C(C(=O)OC)=C1C	NRP1-CendR mod 21
Cc1ccc2c(c1)[C@H]1[C@H](CO2)[C@H](c2ccccc2)[C@]2(C)C(=O)N(Cc3ccccc3)CC(=O)N12	none
C=C(C)/C=C1/C(Cc2ccccc2)N(CC2CC2)C(=N)N1C(=O)OCc1ccccc1 (stereo not given)	none (no result: CaV13 FRET inh, Arr AP2 block, FAS-TE inh, NRP1-CendR mod)
Cc1ccc(S(=O)(=O)N2c3ccc(S(N)(=O)=O)cc3CC2C)cc1 (stereo not given)	NRP1-CendR mod 22
CCC(=O)OCCNc1cc(SCCC(=O)OC)c2nonc2c1[N+](=O)[O-]	none
CCCC(=O)Nc1ccc2c(c1)C(=O)N(C)[C@H]1CC[C@@H](CC(=O)OC)O[C@@H]1CO2	none (no result: CaV13 FRET inh, Arr AP2 block, FAS-TE inh, NRP1-CendR mod)
CCOC(=O)CSc1nc2ccc(Nc3nc(N4CCOCC4)nc(N4CCOCC4)n3)cc2s1	FAS-TE inh 54
COC(=O)CCCC1=CC2=C(c3ccccc3)C(=O)C(C)(OC(=O)C3CCCC3)C(=O)C2=CN1Cc1ccco1 (stereo not given)	NRP1-CendR mod 30
COC(=O)N1C(=O)[C@@](c2ccccc2)(C2CCCC2)N1C(=O)OC	none (no result: CaV13 FRET inh, ADAM10 inh, ADAM17 inh)
O=C(C1CC1)C1(C(=O)N2CCOCC2)CC(c2ccccn2)=NO1 (stereo not given)	none (no result: CaV13 FRET inh, Arr AP2 block, FAS-TE inh, NRP1-CendR mod)
c1ccc(Cn2c(CNc3nc4ccccc4n3CCN3CCCCC3)nc3ccccc32)cc1	NRP1-CendR mod 30
Cc1nc(NC(=O)C2CC2)sc1C(=O)Nc1ccccc1Cl	none
O=C(CSc1nc2ccccc2n1Cc1ccccc1Cl)N/N=C/c1ccccc1C(=O)O	NRP1-CendR mod 40
COc1cc(C2C3C(=O)N(Cc4ccccc4)C(=O)C3ON2c2ccccc2)cc(OC)c1OC (stereo not given)	none
CSc1ccc(Cn2c(C)c(C(=O)NCc3cccc(C)c3)sc2=O)cc1	none (no result: Arr AP2 block)
CC(Sc1nnc(-c2ccc(C(C)(C)C)cc2)n1C)C(N)=O (stereo not given)	NRP1-CendR mod 24 (no result: CaV13 FRET inh)
Cc1onc(-c2ccccc2)c1C(=O)N1CCCC1	NRP1-CendR mod 21
N#C/C(=C\c1ccco1)C(=O)Nc1cccc2ncccc12	CaV13 FRET inh 41
